ChEMBL document CHEMBL2176957, “Discovery of a novel noniminosugar acid α glucosidase chaperone series” (J Med Chem, 2012)
pIC50: −log10 of the molar value. Converted amounts (≈) assume the structure as drawn. The source made the active and inactive calls. No cut-off for these calls is given here.

Key:
[1] = molecular target: T1, Lysosomal alpha-glucosidase (Homo sapiens, UniProt P10253); assay: Ratio of Kd for wild type recombinant NT-495 labelled GAA to IC50 for wild type recombinant GAA (unknown origin
[2] = molecular target: T1, Lysosomal alpha-glucosidase; assay: Increase in GAA activity in human wild type skin fibroblasts incubated for 5 days by fluorescence assay relative to vehicle-treated control
How it was run: (§1)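 Fibroblasts seeded at 5,000 cells/well and treated 5 days, with media and compound renewed on day 3. Assayed directly or after PBS wash and 18 h or 40 h in compound-free medium. Cells were incubated 2 h at 37 °C in pH 4.0 citrate/phosphate buffer with 3 mM 4-MUG and acarbose, then stopped at pH 10. Background subtracted, normalized to vehicle (100%); triplicate, mean ±SD.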

Caco-2 [3] = assay: Efflux ratio from basolateral to apical side to apical to basolateral side of human Caco2 cells; type: ADME, cell-based
[4] = molecular target: T1, Lysosomal alpha-glucosidase; assay: Increase in GAA activity in human F2845 cells incubated for 5 days by fluorescence assay relative to vehicle-treated control; type: cell-based; how it was run: as §1
Caco-2 [5] = assay: Permeability from basolateral to apical side of human Caco2 cells
Caco-2 [6] = assay: Permeability from apical to basolateral side of human Caco2 cells
Liver = assay: Half life in mouse liver microsomes
[7] = Aqueous solubility in PBS buffer
[8] = molecular target: T1, Lysosomal alpha-glucosidase; assay: Increase in GAA activity in human F2845 cells incubated for 5 days followed by 18 to 40 hrs wash out by fluorescence assay relative to vehicle-treated control; type: cell-based; how it was run: as §1
[9] = molecular target: T1, Lysosomal alpha-glucosidase; assay: Increase in GAA activity in human wild type skin fibroblasts incubated for 5 days followed by 18 to 40 hrs wash out by fluorescence assay relative to vehicle-treated control; how it was run: as §1
[10] = Cytotoxicity in human F2845 cells assessed as cell viability at 1 to 5 uM after 5 days confocal laser-scanning microscopic analysis; type: cell-based; details: f2845, 120 h
How it was run: (§2)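 Primary wild-type dermal fibroblasts and patient-derived Pompe fibroblasts (passage 7) grown on chamber slides and exposed to compound for 5 or 6 days. Viability judged from the cultures examined by immunostaining and confocal microscopy.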

[11] = Cytotoxicity in human wild type skin fibroblasts assessed as cell viability at 1 to 5 uM after 5 days by confocal laser-scanning microscopic analysis; details: skin fibroblast, 120 h; how it was run: as §2
[12] = molecular target: T1, Lysosomal alpha-glucosidase; assay: Increase in translocation of GAA to lysosomes in human F2845 cells at 1 to 5 uM after 5 days by confocal laser-scanning microscopic analysis; type: cell-based
How it was run: (§3)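 Wild-type primary dermal fibroblasts or Pompe patient fibroblasts (F3248, F0833, F2845; low passage) treated with compound for 5 or 6 days. Fixed in 3% paraformaldehyde, permeabilized with 0.1% Triton X-100, blocked, stained with mouse anti-GAA (Alexa-488) and goat anti-cathepsin D (Alexa-555), DAPI counterstain. Confocal images taken at fixed laser settings; percentage of cells with lysosomal GAA co-localization scored.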

[13] = molecular target: T1, Lysosomal alpha-glucosidase; assay: Increase in translocation of GAA to lysosomes in human wild type skin fibroblasts at 1 to 5 uM after 5 days by confocal laser-scanning microscopic analysis; how it was run: as §3
[14] = Cytotoxicity in human F2845 cells at 10 to 20 uM after 6 days by confocal laser-scanning microscopic analysis; type: cell-based; details: f2845, 144 h; how it was run: as §2
[15] = Cytotoxicity in human wild type skin fibroblasts at 10 to 20 uM after 6 days by confocal laser-scanning microscopic analysis; details: skin fibroblast, 144 h; how it was run: as §2
[16] = molecular target: T1, Lysosomal alpha-glucosidase; assay: Binding affinity at wild type recombinant GAA assessed as rise in melting temperature of protein using SYPRO Orange dye by fluorescence assay
How it was run: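 Thermal shift of recombinant wild-type GAA (1 μM) with SYPRO Orange (5×) in 50 mM citrate buffer pH 5.0 with 100 mM KCl, 10 mM NaCl, 1 mM MgCl2. Six-point compound series, 0.82–200 μM final, 2% DMSO, DMSO controls. Heated 20 to 95 °C at 4.8 °C/s; fluorescence ex 498/em 580 nm; Tm calculated from the melt curve.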

[17] = molecular target: T1, Lysosomal alpha-glucosidase; assay: Inhibition of wild type recombinant GAA preincubated for 5 mins measured after 45 mins using red-shifted dye by fluorescence assay; details: read-out: IC50
[18] = molecular target: T1, Lysosomal alpha-glucosidase; assay: Inhibition of wild type recombinant GAA preincubated for 5 mins measured after 45 mins using blue-shifted dye by fluorescence assay; details: read-out: IC50
[19] = molecular target: T1, Lysosomal alpha-glucosidase; assay: Binding affinity at wild type recombinant GAA assessed as thermostabilization of protein at 50 uM incubated at 66 degC for 60 mins
How it was run: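 GAA incubated at 66 °C for 60 min with compound at 50 μM, compared with room-temperature incubation. Residual enzymatic activity read out and expressed as the ratio of heated to room-temperature activity; DMSO controls run in duplicate.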

[20] = molecular target: T1, Lysosomal alpha-glucosidase; assay: Inhibition of human recombinant GAA assessed as hydrolysis of bovine liver glycogen by Amplex red oxidase assay
How it was run: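 Recombinant human GAA hydrolysing bovine liver glycogen as the native substrate. Released glucose was detected with an Amplex Red glucose oxidase coupled reaction, read as fluorescence on a plate reader.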

[21] = molecular target: T2, Lysosomal acid glucosylceramidase (Homo sapiens) (UniProt P04062); assay: Inhibition of glucocerebrosidase
T2 sequence (whole entry): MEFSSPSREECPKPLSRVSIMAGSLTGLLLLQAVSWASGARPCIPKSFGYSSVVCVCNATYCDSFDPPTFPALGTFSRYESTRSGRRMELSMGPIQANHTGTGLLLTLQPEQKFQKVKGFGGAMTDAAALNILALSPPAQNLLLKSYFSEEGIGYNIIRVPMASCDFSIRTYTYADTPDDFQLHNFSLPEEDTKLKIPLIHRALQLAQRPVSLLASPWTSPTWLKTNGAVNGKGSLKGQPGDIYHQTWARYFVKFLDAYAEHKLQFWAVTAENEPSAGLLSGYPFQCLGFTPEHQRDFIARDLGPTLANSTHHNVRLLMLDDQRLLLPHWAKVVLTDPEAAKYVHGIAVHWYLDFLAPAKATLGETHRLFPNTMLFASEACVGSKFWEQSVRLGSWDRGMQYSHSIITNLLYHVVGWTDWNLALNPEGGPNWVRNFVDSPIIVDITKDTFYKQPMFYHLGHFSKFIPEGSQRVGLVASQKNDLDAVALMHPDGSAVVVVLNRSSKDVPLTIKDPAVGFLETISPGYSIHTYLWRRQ

[22] = Inhibition of alpha-galactosidase
[23] = molecular target: T1, Lysosomal alpha-glucosidase; assay: Increase in translocation of GAA to lysosome in human F3248 cells at 1 uM after 5 days by confocal laser-scanning microscopic analysis; type: cell-based; how it was run: as §3
[24] = molecular target: T1, Lysosomal alpha-glucosidase; assay: Increase in translocation of GAA to lysosome in human F0833 cells at 1 uM after 5 days by confocal laser-scanning microscopic analysis; type: cell-based; how it was run: as §3
[25] = molecular target: T1, Lysosomal alpha-glucosidase; assay: Increase in translocation of GAA to lysosome in human F2845 cells at 1 uM after 5 days by confocal laser-scanning microscopic analysis; type: cell-based; how it was run: as §3
[26] = molecular target: T1, Lysosomal alpha-glucosidase; assay: Increase in translocation of GAA to lysosome in human F3248 cells at 5 uM after 5 days by confocal laser-scanning microscopic analysis; type: cell-based; how it was run: as §3
[27] = molecular target: T1, Lysosomal alpha-glucosidase; assay: Increase in translocation of GAA to lysosome in human F0833 cells at 5 uM after 5 days by confocal laser-scanning microscopic analysis; type: cell-based; how it was run: as §3
[28] = molecular target: T1, Lysosomal alpha-glucosidase; assay: Increase in translocation of GAA to lysosome in human F2845 cells at 5 uM after 5 days by confocal laser-scanning microscopic analysis; type: cell-based; how it was run: as §3
[29] = Cytotoxicity in human F2845 cells at 5 uM after 6 days by confocal laser-scanning microscopic analysis; type: cell-based; details: f2845, 144 h; how it was run: as §2
[30] = molecular target: T1, Lysosomal alpha-glucosidase; assay: Increase in translocation of GAA to lysosomes in human wild type skin fibroblasts at 5 uM after 6 days by confocal laser-scanning microscopic analysis; how it was run: as §3
[31] = molecular target: T1, Lysosomal alpha-glucosidase; assay: Increase in translocation of GAA to lysosomes in human wild type fibroblasts at 15 uM after 6 days confocal laser-scanning microscopic analysis; how it was run: as §3

CC(=O)c1ccc(N2CCN(S(=O)(=O)c3ccc4c(c3)CC(=O)N4)CC2)cc1
Ratio [1]: 20
Activity [2]: Active
Ratio (Caco-2 [3]): 1.9
Activity [4]: Active
Papp (Caco-2 [5]): 27.1 ×10⁻⁶ cm/s
Papp (Caco-2 [6]): 14.6 ×10⁻⁶ cm/s
t1/2 (Liver): > 1 h
solubility [7]: 7.9 µM (≈ 3.16 µg/mL)
Activity [8]: Active
Activity [9]: Active
Activity [10]: Non-toxic
Activity [11]: Non-toxic
Activity [12]: inactive
Activity [13]: inactive
Activity [14]: Toxic
Activity [15]: Toxic
Activity [16]: Active
pIC50 [17]: 6.03
pIC50 [18]: 6.12
Activity [19]: Active
INH [20]: 330 nM
inhibition [21]: Active
inhibition [22]: Active

CC(=O)c1ccc(N2CCN(S(=O)(=O)c3cc4c(cc3Cl)NC(=O)C4)CC2)cc1
Ratio [1]: 20
Activity [2]: Active
Ratio (Caco-2 [3]): 0.57
Activity [23]: inactive
Activity [24]: inactive
Activity [4]: Active
Papp (Caco-2 [5]): 30.9 ×10⁻⁶ cm/s
Papp (Caco-2 [6]): 54.3 ×10⁻⁶ cm/s
t1/2 (Liver): > 1 h
solubility [7]: 20.8 µM (≈ 9.03 µg/mL)
Activity [8]: Active
Activity [9]: Active
Activity [25]: inactive
Activity [26]: Active
Activity [27]: Active
Activity [28]: Active
Activity [29]: Toxic
Activity [30]: 30%
Activity [31]: 40%
Activity [16]: Active
pIC50 [17]: 5.79
pIC50 [18]: 5.79
Activity [19]: Active
